Experimental data reported in article PMC11608545 (International Journal of Nanomedicine, 2024).
In brackets after ≈: the same amount, converted by molar mass.

Key:
MV4-11 = assay: Antiproliferative activity, MTT assay; format: cell-based, human; conditions: for IC50: MV4-11, 72 h; for calculated selectivity index SI: IC50 MCF-10A / IC50 MV4-11
MCF-7 = assay: Antiproliferative activity, SRB assay; format: cell-based, human; conditions: for calculated selectivity index SI: IC50 MCF-10A / IC50 MCF-7
A-549 = assay: Antiproliferative activity, SRB assay; format: cell-based, human; conditions: for calculated selectivity index SI: IC50 MCF-10A / IC50 A-549
MCF-10A = assay: cells; format: cell-based, human
MDA-MB-468 = assay: Antiproliferative activity, SRB assay; format: cell-based, human; conditions: for IC50: MDA-MB-468, 72 h; for calculated selectivity index SI: IC50 MCF-10A / IC50 MDA-MB-468
[1] = background statement, no reference given, cited from earlier work
PC-3 = assay: Antiproliferative activity, SRB assay; format: cell-based, human; conditions: for calculated selectivity index SI: IC50 MCF-10A / IC50 PC3
MV4-11 cells [2] = assay: Apoptosis determination by Annexin V staining; format: cell-based, human; conditions: MV4-11, 1.5 × IC50
[3] = test system: selected cancer cell lines (MV4-11, A549, PC-3, MDA-MB-468, MCF-7); assay: Antiproliferative activity, all studied cancer cell lines together; format: cell-based, human; conditions: read-out: IC50 values, range over all studied cancer cell lines; 72 h
Procedure, shortened: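 Cells were seeded 24 h before treatment at 0.5×10^4 (A549), 0.75×10^4 (MDA-MB-468, MCF-7) or 1×10^4 (PC-3, MV4-11) cells/well. They were exposed 72 h to test compound at 1–625 μM in medium; loaded nanocarrier was dosed by encapsulated conjugate. Read-out was MTT (MV4-11) or SRB (others). Triplicates, 3–5 independent runs; IC50 per run, mean ± SD.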

[4] = test system: caspase-3/7 in MV4-11 cells; assay: Caspase-3/7 activity determination; format: cell-based, human; conditions: MV4-11, 24 h or 72 h, 1.5 × IC50
MV4-11 cells [5] = assay: Cell cycle analysis; format: cell-based, human; conditions: MV4-11, 72 h, 1.5 × IC50
MDA-MB-468 cells = assay: Cell cycle analysis; format: cell-based, human; conditions: MDA-MB-468, 72 h, 1.5 × IC50
[6] = test system: caspase-3/7 in MDA-MB-468 cells; assay: Caspase-3/7 activity determination; format: cell-based, human; conditions: MDA-MB-468, 24 h or 72 h, 1.5 × IC50
[7] = SRB, n.a. = not active in the range concentration (5–625 μM)

Structure (SMILES)	IC50 (MV4-11; MTT) [µM]	IC50 (MCF-7; MCF-7, 72 h, SRB) [µM]	IC50 (A-549; A-549, 72 h, SRB) [µM]	IC50 (MDA-MB-468; [7]) [µM]	IC50 (PC-3; PC3, 72 h, SRB) [µM]	calculated selectivity index SI (MV4-11)	calculated selectivity index SI (MCF-7)	calculated selectivity index SI (A-549)	calculated selectivity index SI (MDA-MB-468)	calculated selectivity index SI (PC-3)	also measured
COc1ccc2c(c1)c(CC(=O)O)c(C)n2C(=O)c1ccc(Cl)cc1 [IND, indomethacin, reference compound]	–	–	–	–	–	–	–	–	–	–	IC50 (MV4-11; Homo sapiens): 204 ± 41.5 µM; IC50 (MCF-7; Homo sapiens, MCF7, 72 h): 187 ± 19.4 µM; IC50 (A-549; Homo sapiens, A549, 72 h): 121 ± 31.6 µM; IC50 (MCF-10A; Homo sapiens, MCF-10A, 72 h): 191 ± 11.4 µM; IC50 (MDA-MB-468; Homo sapiens): 270 ± 56.3 µM; Biopharmaceutical Classification System (BCS) class [1]: Class II; water solubility ([1]; pH7): 105.2 µg/mL (≈ 294 µM); IC50 (PC-3; Homo sapiens, PC-3, 72 h): 160 ± 61.5 µM
CCCCCCCCCCCCCCCC(=O)OC[C@H](COP(=O)([O-])OCC[N+](C)(C)C)OC(=O)Cc1c(C)n(C(=O)c2ccc(Cl)cc2)c2ccc(OC)cc12 [PA-IND-PC, 1-palmitoyl-2-indomethacinoyl-sn-glycero-3-phosphocholine]	268 ± 34.3	276 ± 134	233 ± 108	281 ± 35.9	233 ± 0.6	1.16	1.12	1.33	1.10	1.33	–
CCCCCCCC/C=C\CCCCCCCC(=O)OC[C@H](COP(=O)([O-])OCC[N+](C)(C)C)OC(=O)Cc1c(C)n(C(=O)c2ccc(Cl)cc2)c2ccc(OC)cc12 [OA-IND-PC, 1-oleoyl-2-indomethacinoyl-sn-glycero-3-phosphocholine]	56.3 ± 0.8	59.8 ± 2.1	53.8 ± 1.2	56.4 ± 0.6	58 ± 11.9	1.80	1.70	1.89	1.80	1.75	effect on number of apoptotic (AnV+/PI+) cells (MV4-11 cells [2]): slightly increased; IC50 [3]: 33.5 to 67.5 µM; caspase-3/7 activation [4]: strongly increased caspase activity in MV4-11 cells after 72 h; effect on cell cycle / cell death (MV4-11 cells [5]): strongly induced cell death; effect on cell cycle / cell death (MDA-MB-468 cells): stopped the cell cycle in the G0/G1 phase, but did not induce cell death
COc1ccc2c(c1)c(CC(=O)OC[C@@H](O)COP(=O)([O-])OCC[N+](C)(C)C)c(C)n2C(=O)c1ccc(Cl)cc1 [IND-LPC, 1-indomethacinoyl-2-hydroxy-sn-glycero-3-phosphocholine]	3.1 ± 0.5	7.9 ± 0.7	27.2 ± 4.9	2.7 ± 0.5	14.4 ± 2.9	2.23	0.87	0.25	2.56	0.48	fold lower IC50 than free IND (MV4-11; MV4-11): 66 fold; effect on number of apoptotic (AnV+/PI+) cells (MV4-11 cells [2]): slightly increased; toxicity towards MCF-10A at the active doses (MCF-10A; at 3.1 μM and 2.7 μM): not toxic; caspase-3/7 activation [4]: higher level after 24 h than 72 h; fold lower IC50 than free IND (MDA-MB-468; MDA-MB-468): 100 fold; times more active against MDA-MB-468 than MCF-7 (MDA-MB-468; MDA-MB-468 vs MCF-7): 3 times; caspase-3/7 activation [6]: higher level after 24 h than 72 h; effect on cell cycle / cell death (MV4-11 cells [5]): strongly induced cell death; effect on cell cycle / cell death (MDA-MB-468 cells): strongly induces breast cancer cell death

Now from value to compound, other results behind:

IC50 (MV4-11; MTT) [µM]	IC50 (MCF-7; MCF-7, 72 h, SRB) [µM]	IC50 (A-549; A-549, 72 h, SRB) [µM]	IC50 (MDA-MB-468; [7]) [µM]	IC50 (PC-3; PC3, 72 h, SRB) [µM]	Structure (SMILES)	calculated selectivity index SI (MV4-11)	calculated selectivity index SI (MCF-7)	calculated selectivity index SI (A-549)	calculated selectivity index SI (MDA-MB-468)	calculated selectivity index SI (PC-3)	also measured
160 ± 59.7	230 ± 10.3	201 ± 23.5	214 ± 46.1	209 ± 18.3	CCCCCCCCCCCCCCCCCC(=O)O[C@H](COC(=O)Cc1c(C)n(C(=O)c2ccc(Cl)cc2)c2ccc(OC)cc12)COP(=O)([O-])OCC[N+](C)(C)C [IND-SA-PC, 1-indomethacinoyl-2-stearoyl-sn-glycero-3-phosphocholine]	1.90	1.33	1.51	1.42	1.46	–
430 ± 104	424 ± 14.4	423 ± 84.1	–	563 ± 75.1	CCCCCCCCCCCCCCCC(=O)O[C@H](COC(=O)Cc1c(C)n(C(=O)c2ccc(Cl)cc2)c2ccc(OC)cc12)COP(=O)([O-])OCC[N+](C)(C)C [IND-PA-PC, 1-indomethacinoyl-2-palmitoyl-sn-glycero-3-phosphocholine]	–	–	–	–	–	–
329 ± 34.6	288 ± 22.2	243 ± 15.7	289 ± 12.2	230 ± 15.8	CCCCCCCCCCCCCCCCCC(=O)OC[C@H](COP(=O)([O-])OCC[N+](C)(C)C)OC(=O)Cc1c(C)n(C(=O)c2ccc(Cl)cc2)c2ccc(OC)cc12 [SA-IND-PC, 1-stearoyl-2-indomethacinoyl-sn-glycero-3-phosphocholine]	1.64	1.87	2.22	1.87	2.34	–
